Source: ChEMBL document CHEMBL1806362, “Synthesis of some new [1,2,4]triazolo[3,4-b][1,3,4]thiadiazines and [1,2,4]triazolo[3,4-b][1,3,4] thiadiazoles starting from 5-nitro-2-furoic acid and evaluation of their antimicrobial activity” (Bioorg Med Chem, 2011)
Converted amounts (≈) assume the structure as drawn.

How the values were obtained:
Staphylococcus aureus = experiment: Antibacterial activity against Staphylococcus aureus after 24 hrs by broth dilution method; assay type: functional
Summary of the method: (§1)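 NCCLS broth dilution in 96-well microtitre plates. Inoculum adjusted with sterile saline to 1.0×10^5 c.f.u./ml. Compounds dissolved in DMSO, with a broth-plus-DMSO solvent control. Incubated 24 h at 37 °C. MIC is the lowest concentration without visible growth. For MBC, clear wells were plated on Mueller Hinton agar for 24 h at 37 °C; MBC is the lowest concentration with no colonies. Duplicates, repeated three times; values in μg/ml.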

Escherichia coli = experiment: Antibacterial activity against Escherichia coli after 24 hrs by broth dilution method; assay type: functional; summary of the method: as §1
HepG2 = experiment: Cytotoxicity against human HepG2 cells after 48 hrs by sulforhodamine B assay; assay type: functional, cell-based; conditions: HepG2, 48 h
Summary of the method: (§2)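 SRB assay. Cells seeded at 10⁴ cells/well and left 24 h to attach. Exposed to 0, 1, 2.5, 5 and 10 μg/ml for 48 h at 37 °C in humidified 5% CO₂. Fixed with trichloroacetic acid and stained 30 min with 0.4% SRB in 1% acetic acid. Washed with 1% acetic acid; bound dye extracted with Tris EDTA and absorbance read. IC50 taken from surviving fraction versus concentration curves.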

HCT-116 = experiment: Cytotoxicity against human HCT116 cells after 48 hrs by sulforhodamine B assay; assay type: functional, cell-based; conditions: HCT-116, 48 h; summary of the method: as §2

Structure (SMILES) | MBC (Staphylococcus aureus) [µg/mL] | MIC (Staphylococcus aureus) [µg/mL] | MBC (Escherichia coli) [µg/mL] | MIC (Escherichia coli) [µg/mL] | IC50 (HepG2) [µg/mL] | IC50 (HCT-116) [µg/mL]
Nn1c(S)nnc1-c1ccc([N+](=O)[O-])o1 | 200 (≈ 880 µM) | 50 (≈ 220 µM) | 200 (≈ 880 µM) | 25 (≈ 110 µM) | – | –
O=[N+]([O-])c1ccc(-c2nnc3n2NC(c2ccc[nH]2)S3)o1 (stereo unspecified) | 200 (≈ 657 µM) | 25 (≈ 82.2 µM) | 200 (≈ 657 µM) | 25 (≈ 82.2 µM) | – | –
O=[N+]([O-])c1ccc(-c2nnc3n2NC(c2ccco2)S3)o1 (stereo unspecified) | 200 (≈ 655 µM) | 25 (≈ 81.9 µM) | 200 (≈ 655 µM) | 25 (≈ 81.9 µM) | – | –
O=[N+]([O-])c1ccc(-c2nnc3n2NC(c2ccc([N+](=O)[O-])o2)S3)o1 (stereo unspecified) | 200 (≈ 571 µM) | 25 (≈ 71.4 µM) | 200 (≈ 571 µM) | 25 (≈ 71.4 µM) | – | –
O=[N+]([O-])c1ccc(-c2nnc3n2NC(c2cccs2)S3)o1 (stereo unspecified) | 200 (≈ 622 µM) | 25 (≈ 77.8 µM) | 200 (≈ 622 µM) | 50 (≈ 156 µM) | – | –
O=[N+]([O-])c1ccc(-c2nnc3n2NC(c2ccc([N+](=O)[O-])s2)S3)o1 (stereo unspecified) | 200 (≈ 546 µM) | 25 (≈ 68.2 µM) | 200 (≈ 546 µM) | 50 (≈ 136 µM) | – | –
CCNc1nn2c(-c3ccc([N+](=O)[O-])o3)nnc2s1 | 100 (≈ 357 µM) | 25 (≈ 89.2 µM) | 200 (≈ 714 µM) | 25 (≈ 89.2 µM) | – | –
CCCCNc1nn2c(-c3ccc([N+](=O)[O-])o3)nnc2s1 | 200 (≈ 649 µM) | 25 (≈ 81.1 µM) | 100 (≈ 324 µM) | 25 (≈ 81.1 µM) | – | –
O=[N+]([O-])c1ccc(-c2nnc3sc(Nc4ccccc4)nn23)o1 | 50 (≈ 152 µM) | 25 (≈ 76.1 µM) | 100 (≈ 305 µM) | 50 (≈ 152 µM) | 4.23 (≈ 12.9 µM) | 4.38 (≈ 13.3 µM)
O=[N+]([O-])c1ccc(-c2nnc3sc(Nc4ccc(F)cc4)nn23)o1 | 50 (≈ 144 µM) | 25 (≈ 72.2 µM) | 100 (≈ 289 µM) | 25 (≈ 72.2 µM) | 11.3 (≈ 32.6 µM) | 8.91 (≈ 25.7 µM)
CCc1ccc(Nc2nn3c(-c4ccc([N+](=O)[O-])o4)nnc3s2)cc1 | 50 (≈ 140 µM) | 25 (≈ 70.2 µM) | 50 (≈ 140 µM) | 25 (≈ 70.2 µM) | 3.78 (≈ 10.6 µM) | 6.65 (≈ 18.7 µM)
O=[N+]([O-])c1ccc(-c2nnc3n2N=C(c2ccccc2)CS3)o1 | 200 (≈ 611 µM) | 100 (≈ 306 µM) | 200 (≈ 611 µM) | 50 (≈ 153 µM) | – | –
O=[N+]([O-])c1ccc(-c2nnc3n2N=C(c2ccc(Cl)cc2)CS3)o1 | 200 (≈ 553 µM) | 25 (≈ 69.1 µM) | 200 (≈ 553 µM) | 25 (≈ 69.1 µM) | – | –
O=[N+]([O-])c1ccc(-c2nnc3n2N=C(c2ccc(Br)cc2)CS3)o1 | 200 (≈ 492 µM) | 25 (≈ 61.5 µM) | 200 (≈ 492 µM) | 25 (≈ 61.5 µM) | – | –
O=[N+]([O-])c1ccc(C2=Nn3c(nnc3-c3ccc([N+](=O)[O-])o3)SC2)cc1 | 100 (≈ 269 µM) | 50 (≈ 134 µM) | 200 (≈ 537 µM) | 25 (≈ 67.1 µM) | – | –
COc1ccc(C2=Nn3c(nnc3-c3ccc([N+](=O)[O-])o3)SC2)cc1 | 200 (≈ 560 µM) | 50 (≈ 140 µM) | 200 (≈ 560 µM) | 25 (≈ 70 µM) | – | –
CC1(C)S[C@@H]2[C@H](NC(=O)[C@H](N)c3ccccc3)C(=O)N2[C@H]1C(=O)O [AMPICILLIN] | 50 (≈ 143 µM) | 25 (≈ 71.5 µM) | 25 (≈ 71.5 µM) | 12.5 (≈ 35.8 µM) | – | –
COc1cccc2c1C(=O)c1c(O)c3c(c(O)c1C2=O)C[C@@](O)(C(=O)CO)C[C@@H]3O[C@H]1C[C@H](N)[C@H](O)[C@H](C)O1 [DOXORUBICIN] | – | – | – | – | 5.5 (≈ 10.1 µM) | 3.73 (≈ 6.86 µM)
